Source: ChEMBL document CHEMBL4304743, “Discovery of ( E)- N1-(3-Fluorophenyl)- N3-(3-(2-(pyridin-2-yl)vinyl)-1 H-indazol-6-yl)malonamide (CHMFL-KIT-033) as a Novel c-KIT T670I Mutant Selective Kinase Inhibitor for Gastrointestinal Stromal Tumors (GISTs)” (J Med Chem, 2019)
Active and inactive are the calls of the source. The calls are words filed in the database; no cut-off is given here.

How the values were obtained:
[1] = Antiproliferative activity in mouse BAF3 cells after 72 hrs by CCK8 assay; format: cell-based
In short: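 IL-3-independent BaF3 cells carrying tel-c-KIT constructs, grown in RPMI 1640 with 10% FBS. Cells at 1.5-5 × 10^4 cells/mL mixed directly with serial compound dilutions, 72 h at 37 °C, 5% CO2. CCK-8 read-out at 450 nm, normalized to DMSO; GI50 by curve fitting.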

[2] = tested on: Mast/stem cell growth factor receptor Kit (Homo sapiens), P10721 [T670I]; experiment: Inhibition of TEL fused c-KIT T670I mutant (unknown origin) transfected in mouse BAF3 cells assessed as growth inhibition after 72 hrs by CCK8 assay; format: cell-based
In short: (§1)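 Tel-c-KIT-transformed BaF3 lines (IL-3 independent) kept in RPMI 1640 with 10% FBS, 2% L-glutamine and pen/strep. Cells at 1.5 to 5 × 10^4 cells/mL mixed with graded compound and incubated 72 h at 37 °C, 5% CO2. Viability by CCK-8 absorbance at 450 nm, normalized to DMSO. GI50 from dose–response fit.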

[3] = tested on: Mast/stem cell growth factor receptor Kit (Homo sapiens), P10721 [V559D]; experiment: Inhibition of TEL fused c-KIT V559D mutant (unknown origin) transfected in mouse BAF3 cells assessed as growth inhibition after 72 hrs by CCK8 assay; format: cell-based; in short: as §1
[4] = biological target: T1, Mast/stem cell growth factor receptor Kit (Homo sapiens, UniProt P10721); experiment: Inhibition of wild-type His-tagged c-KIT (unknown origin) expressed in baculovirus infected sf9 cells pre-incubated for 60 mins followed by ATP addition and measured after 1 hr by Z-LYTE assay
[5] = biological target: Mast/stem cell growth factor receptor Kit (Homo sapiens, UniProt P10721, T670I); experiment: Inhibition of His-tagged c-KIT T670I mutant (544 to 935 residues) (unknown origin) expressed in baculovirus infected sf9 cells pre-incubated for 60 mins followed by ATP addition and measured after 1 hr by Z-LYTE assay
[6] = biological target: T1, Mast/stem cell growth factor receptor Kit; experiment: Inhibition of wild type c-KIT phosphorylation at Y719 residue in human COLO320DM cells after 2 hrs by Western blot analysis; format: cell-based
GISTT1 [7] = experiment: Antiproliferative activity against human GISTT1 cells harboring c-KIT 560 to 578 deletion/T670I double mutant incubated for 72 hrs by CCK8 assay; format: functional; settings: GISTT1, 72 h
In short: (§2)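 Adherent GIST cells seeded at 1.5-5 × 10^4 cells/mL and left overnight at 37 °C, 5% CO2. Medium then replaced with medium holding serial compound dilutions; 72 h incubation. Viability by CCK-8, absorbance at 450 nm, normalized to DMSO control; GI50 from dose-response fit.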

[8] = Antiproliferative activity against human GIST5R cells harboring c-KIT 560 to 578 deletion/T670I double mutant incubated for 72 hrs by CCK8 assay; format: functional; in short: as §2
[9] = Antiproliferative activity against human GIST48B cells incubated for 72 hrs by CCK8 assay; format: functional; in short: as §2
[10] = tested on: Mast/stem cell growth factor receptor Kit (Homo sapiens), P10721 [UNDEFINED MUTATION]; experiment: Inhibition of c-KIT 560 to 578 deletion mutant in human GISTT1 cells assessed as reduction in c-KIT autophosphorylation at Y703 residue at 0.1 uM to 3 uM after 1 hr by Western blot analysis; format: cell-based
In short: (§3)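 Serial compound dilutions applied for 1 h to GIST-T1, GIST-T1-T670I (CRISPR/Cas9 T670I knock-in, clone confirmed by Sanger sequencing) or GIST-5R cells in DMEM with 10% FBS. Cells then lysed and phospho-proteins detected by standard Western blotting.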

[11] = tested on: Mast/stem cell growth factor receptor Kit (Homo sapiens), P10721 [UNDEFINED MUTATION]; experiment: Inhibition of c-KIT 560 to 578 deletion/T670I double mutant in human GIST5R cells assessed as reduction in c-KIT autophosphorylation at Y823 residue at 0.1 uM to 3 uM after 1 hr by Western blot analysis; format: cell-based; in short: as §3
[12] = tested on: Mast/stem cell growth factor receptor Kit (Homo sapiens), P10721 [UNDEFINED MUTATION]; experiment: Inhibition of c-KIT 560 to 578 deletion/T670I double mutant in human GISTT1 cells assessed as reduction in S6 phosphorylation at S235/S236 residue at 0.1 uM to 3 uM after 1 hr by Western blot analysis; format: cell-based; in short: as §3
GISTT1 [13] = experiment: Induction of apoptosis in human GISTT1 cells harboring c-KIT 560 to 578 deletion mutant assessed as increase in cleaved PARP level after 24 hrs by Western blot analysis; format: functional, cell-based
In short: (§4)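 GIST cells grown in DMEM with 10% FBS, treated 24 h with serially diluted compound; apoptosis read by Western blot for PARP, with GAPDH as loading control.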

Homo sapiens = species: Homo sapiens; experiment: Induction of apoptosis in human GIST5R cells harboring c-KIT 560 to 578 deletion/T670I double mutant assessed as increase in cleaved PARP level after 24 hrs by Western blot analysis; format: functional, cell-based; in short: as §4
[14] = MRT (0 to infinity) in Sprague-Dawley rat at 1 mg/kg, iv measured after 2 to 720 mins by LC-tandem mass spectrometry analysis; format: ADME, organism-based; settings: in vivo
In short: (§5)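 Male Sprague–Dawley rats (190-210 g), fasted 12 h, given 1 mg/kg i.v. or 10 mg/kg p.o. in DMSO/5% glucose water (1:9). Blood sampled at 2–720 min (i.v.) or 5–720 min (p.o.). Plasma proteins precipitated with methanol using caffeine internal standard, then LC-MS/MS. Noncompartmental analysis; F = AUC0-∞ ratio corrected for dose; triplicate ±SD.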

[15] = Tmax in Sprague-Dawley rat at 10 mg/kg, po measured after 5 to 720 mins by LC-tandem mass spectrometry analysis; format: ADME, organism-based; settings: in vivo; in short: as §5
[16] = Apparent clearance in mouse at 10 mg/kg, po measured after 5 to 720 mins by LC-tandem mass spectrometry analysis; format: ADME, organism-based; settings: in vivo, read-out: CL(app) (converted)
In short: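 Mice dosed 1 mg/kg i.v. or 10 mg/kg p.o.; plasma drug levels by LC-MS/MS, parameters by noncompartmental analysis; values not from triplicate testing.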

[17] = MRT (0 to infinity) in mouse at 10 mg/kg, po measured after 5 to 720 mins by LC-tandem mass spectrometry analysis; format: ADME, organism-based; settings: in vivo
[18] = Cmax in Sprague-Dawley rat at 1 mg/kg, iv measured after 2 to 720 mins by LC-tandem mass spectrometry analysis; format: ADME, organism-based; parameters: dose 1 mg/kg, route intravenous; settings: in vivo
In short: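 Male Sprague-Dawley rats (190-210 g), fasted 12 h, randomized into two groups: 1 mg/kg i.v. or 10 mg/kg p.o., both formulated in 10% DMSO/90% of 5% glucose water. Blood sampled at 2-720 min (i.v.) or 5-720 min (p.o.). Plasma protein-precipitated with methanol, caffeine internal standard, LC-MS/MS. Noncompartmental analysis; triplicate, ±SD.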

Mus musculus = experiment: Inhibition of c-KIT phosphorylation at Y823 residue in tumor of human GIST5R cells xenografted in nude mouse at 100 mg/kg, po administered as single dose and measured at 2 hrs; format: functional, organism-based
In short: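 Female nu/nu mice bearing subcutaneous GIST-5R xenografts (cells in Matrigel, right flank) given one oral gavage dose of 100 mg/kg in HKI suspension (0.5% methocellulose/0.4% Tween80 in ddH2O). Tumors collected over a 2 h time course; p-c-KIT, p-ERK and p-AKT assessed by Western blot; plasma drug levels monitored in parallel.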

Chain of Mast/stem cell growth factor receptor Kit (Homo sapiens), P10721 [UNDEFINED MUTATION] (P10721 whole entry, looked up, stated change not applied): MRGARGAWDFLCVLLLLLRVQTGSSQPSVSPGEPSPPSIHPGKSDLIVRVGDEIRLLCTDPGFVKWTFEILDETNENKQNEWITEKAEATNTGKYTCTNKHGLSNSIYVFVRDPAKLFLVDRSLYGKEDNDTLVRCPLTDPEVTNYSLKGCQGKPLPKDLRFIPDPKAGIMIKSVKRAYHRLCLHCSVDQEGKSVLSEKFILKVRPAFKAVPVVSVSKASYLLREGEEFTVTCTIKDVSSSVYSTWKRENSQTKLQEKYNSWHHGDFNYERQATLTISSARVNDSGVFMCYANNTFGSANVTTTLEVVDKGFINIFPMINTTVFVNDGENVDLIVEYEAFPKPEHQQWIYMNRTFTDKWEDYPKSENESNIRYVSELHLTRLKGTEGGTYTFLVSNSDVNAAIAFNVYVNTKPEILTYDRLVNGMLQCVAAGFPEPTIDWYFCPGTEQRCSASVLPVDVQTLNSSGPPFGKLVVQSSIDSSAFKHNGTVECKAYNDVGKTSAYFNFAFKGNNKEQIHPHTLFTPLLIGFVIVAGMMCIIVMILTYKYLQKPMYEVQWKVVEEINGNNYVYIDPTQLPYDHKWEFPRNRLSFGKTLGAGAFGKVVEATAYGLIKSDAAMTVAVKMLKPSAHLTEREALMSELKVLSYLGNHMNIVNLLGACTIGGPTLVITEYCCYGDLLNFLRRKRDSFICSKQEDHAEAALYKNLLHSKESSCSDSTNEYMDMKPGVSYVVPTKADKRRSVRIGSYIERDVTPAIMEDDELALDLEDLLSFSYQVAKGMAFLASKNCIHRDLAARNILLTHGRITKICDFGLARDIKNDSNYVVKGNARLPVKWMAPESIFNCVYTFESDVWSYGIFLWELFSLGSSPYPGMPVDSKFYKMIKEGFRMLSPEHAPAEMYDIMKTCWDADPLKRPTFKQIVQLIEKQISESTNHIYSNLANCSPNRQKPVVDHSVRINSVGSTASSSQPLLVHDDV
T1 sequence (P10721 whole entry, the tested form may be a part): as the sequence (P10721 whole entry, looked up, stated change not applied) above
Chain of Mast/stem cell growth factor receptor Kit (Homo sapiens), P10721 [T670I] (P10721 whole entry T670I, the tested form may be a part): as the sequence (P10721 whole entry, looked up, stated change not applied) above, with T670I counted along it
Chain of Mast/stem cell growth factor receptor Kit (Homo sapiens, UniProt P10721, T670I) (P10721 26-976 T670I limits assumed): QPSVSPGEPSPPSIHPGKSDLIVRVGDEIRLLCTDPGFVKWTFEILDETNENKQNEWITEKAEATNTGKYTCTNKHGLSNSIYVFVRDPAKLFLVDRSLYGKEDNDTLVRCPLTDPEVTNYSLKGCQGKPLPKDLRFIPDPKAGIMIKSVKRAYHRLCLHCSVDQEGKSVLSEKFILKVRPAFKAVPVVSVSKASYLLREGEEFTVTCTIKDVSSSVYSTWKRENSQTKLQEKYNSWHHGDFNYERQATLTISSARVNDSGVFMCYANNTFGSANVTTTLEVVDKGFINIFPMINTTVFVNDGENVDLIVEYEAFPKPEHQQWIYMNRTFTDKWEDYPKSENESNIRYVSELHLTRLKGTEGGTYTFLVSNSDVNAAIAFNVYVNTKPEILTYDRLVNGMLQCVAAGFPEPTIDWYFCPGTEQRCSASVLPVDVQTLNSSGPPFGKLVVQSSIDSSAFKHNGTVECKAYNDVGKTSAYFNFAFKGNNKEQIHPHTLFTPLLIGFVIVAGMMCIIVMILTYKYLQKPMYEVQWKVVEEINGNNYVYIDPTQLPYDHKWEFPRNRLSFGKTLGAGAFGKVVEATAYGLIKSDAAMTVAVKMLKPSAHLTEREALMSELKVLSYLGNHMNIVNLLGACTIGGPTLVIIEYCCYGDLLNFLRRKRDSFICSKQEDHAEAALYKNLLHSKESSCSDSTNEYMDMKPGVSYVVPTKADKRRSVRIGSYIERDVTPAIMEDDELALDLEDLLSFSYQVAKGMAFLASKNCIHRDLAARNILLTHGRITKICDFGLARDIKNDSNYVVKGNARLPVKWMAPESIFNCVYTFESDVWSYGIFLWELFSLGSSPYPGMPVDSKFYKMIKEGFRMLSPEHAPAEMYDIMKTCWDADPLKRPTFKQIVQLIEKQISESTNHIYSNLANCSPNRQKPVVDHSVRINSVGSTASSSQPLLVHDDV
Chain of Mast/stem cell growth factor receptor Kit (Homo sapiens), P10721 [V559D] (P10721 whole entry V559D, the tested form may be a part): as the sequence (P10721 whole entry, looked up, stated change not applied) above, with V559D counted along it

O=C(CC(=O)Nc1ccc2c(/C=C/c3ccccn3)n[nH]c2c1)Nc1cccc(F)c1
GI50 at 72 h [1]: 3970 nM
GI50 [2]: 44 nM
GI50 [3]: 8 nM
IC50 [4]: 536 nM
IC50 [5]: 45 nM
EC50 [6]: 1430 nM
GI50 (GISTT1 [7]): 288 nM
GI50 [8]: 475 nM
GI50 [9]: > 10000 nM
inhibition [10]: Active
inhibition [11]: Active
inhibition [12]: Active
Activity (GISTT1 [13]): Dose-dependent effect
Activity (Homo sapiens): Dose-dependent effect
MRT inf [14]: 6.4 h
Tmax [15]: 1.7 h
CL/F [16]: 113 mL/min/kg
MRT inf [17]: 2.2 h
Cmax [18]: 378 ng/mL
inhibition (Mus musculus): Active
